Data reported in ChEMBL document CHEMBL4819034, “Tricyclic-Carbocyclic RORγt Inverse Agonists-Discovery of BMS-986313” (J Med Chem, 2021).

Tests used:
Mus musculus [1] = experiment: Protection against recombinant human IL23-induced acanthosis C57BL/6 mouse model assessed as reduction in IL-17F mRNA levels at 6 mg/kg, po BID BID for 10 days by qRT-PCR analysis relative to control; assay type: functional; design: scale not given: the % may be the effect or the level left; conditions: time 10 day
Summary of the method: (§1)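 In the IL-23 ear-injection model in C57BL/6 mice with BID oral dosing, ear tissue was collected from all animals at study end on day 10. IL-17A and IL-17F mRNA expression was quantified by qPCR and compared with the placebo arm.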

Mus musculus [2] = experiment: Protection against imiquimod-induced C57BL/6 mouse model of psoriasis assessed as reduction in IL-17A mRNA levels at 10 mg/kg, po BID for 7 days by RT-PCR analysis relative to control; assay type: functional; design: scale not given: the % may be the effect or the level left; conditions: time 7 day
Mus musculus [3] = experiment: Protection against imiquimod-induced C57BL/6 mouse model of psoriasis assessed as inhibition of skin thickening at 5 mg/kg, po BID for 7 days and measured every day for 8 days relative to control; assay type: functional; conditions: C57BL/6, po, 168 h, time 7 day
Mus musculus [4] = experiment: Protection against recombinant human IL23-induced acanthosis C57BL/6 mouse model assessed as reduction in IL-17A mRNA levels at 15 mg/kg, po BID BID for 10 days by qRT-PCR analysis relative to control; assay type: functional; design: scale not given: the % may be the effect or the level left; conditions: time 10 day; summary of the method: as §1
Mus musculus [5] = experiment: Protection against recombinant human IL23-induced acanthosis C57BL/6 mouse model assessed as inhibition of ear thickening at 3 mg/kg, po BID for 10 days and measured every other day relative to control; assay type: functional; conditions: C57BL/6, po, 240 h, time 10 day
Summary of the method: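 IL-23 ear-injection acanthosis model in C57BL/6 mice with BID oral dosing. Ear thickness % change was recorded every other day, before each next injection, from a day 0 baseline. Inhibition of ear thickening was calculated against the placebo arm from the area under the curve over the study duration.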

[6] = Clearance in cynomolgus monkey at 1 mg/kg, iv; assay type: ADME, organism-based, Macaca fascicularis; conditions: in vivo
Summary of the method: (§2)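 Single-dose PK, IV and PO. Doses: mouse and rat 2 mg/kg IV / 4 mg/kg PO; dog and cyno 1 mg/kg IV, with 1 or 2 mg/kg PO.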

Mus musculus [7] = experiment: Protection against imiquimod-induced C57BL/6 mouse model of psoriasis assessed as inhibition of skin thickening at 20 mg/kg, po BID for 7 days and measured every day for 8 days relative to control; assay type: functional; conditions: C57BL/6, po, 168 h, time 7 day
[8] = Half life in mouse liver microsomes; assay type: ADME, Microsome
Summary of the method: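 Liver microsome half-life (min) measured in human, mouse, rat, dog and cyno liver microsomes.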

[9] = Volume of distribution at steady state in dog at 1 mg/kg, iv; assay type: ADME, organism-based, Canis lupus familiaris; conditions: in vivo, read-out: Vdss
Summary of the method: (§3)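 Single intravenous dose: mouse and rat 2 mg/kg, dog and cynomolgus 1 mg/kg. Steady-state volume of distribution was derived from the IV arm. Values are means from three or more animals.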

[10] = AUC (0 to 24 hrs) in mouse at 4 mg/kg, po; assay type: ADME, organism-based; design: time < 24 hr, route oral, dose 4 mg/kg; conditions: in vivo
[11] = Clearance in mouse at 2 mg/kg, iv; assay type: ADME, organism-based; conditions: in vivo; summary of the method: as §2
[12] = Volume of distribution at steady state in rat at 2 mg/kg, iv; assay type: ADME, organism-based; conditions: in vivo, read-out: Vdss; summary of the method: as §3
Mus musculus [13] = experiment: Protection against recombinant human IL23-induced acanthosis C57BL/6 mouse model assessed as reduction in IL-17F mRNA levels at 15 mg/kg, po BID BID for 10 days by qRT-PCR analysis relative to control; assay type: functional; design: scale not given: the % may be the effect or the level left; conditions: time 10 day; summary of the method: as §1
[14] = Protein binding in human assessed as unbound fraction; assay type: ADME
[15] = molecular target: T1, Nuclear receptor ROR-gamma (Mus musculus, UniProt P51450); experiment: Inverse agonist activity at RORgammat in mouse Th17 cells assessed as inhibition of CD3/CD28/IL-1/IL-23-induced IL-17A production measured after 24 hrs by AlphaLISA assay; assay type: cell-based
T1 sequence (P51450 whole entry): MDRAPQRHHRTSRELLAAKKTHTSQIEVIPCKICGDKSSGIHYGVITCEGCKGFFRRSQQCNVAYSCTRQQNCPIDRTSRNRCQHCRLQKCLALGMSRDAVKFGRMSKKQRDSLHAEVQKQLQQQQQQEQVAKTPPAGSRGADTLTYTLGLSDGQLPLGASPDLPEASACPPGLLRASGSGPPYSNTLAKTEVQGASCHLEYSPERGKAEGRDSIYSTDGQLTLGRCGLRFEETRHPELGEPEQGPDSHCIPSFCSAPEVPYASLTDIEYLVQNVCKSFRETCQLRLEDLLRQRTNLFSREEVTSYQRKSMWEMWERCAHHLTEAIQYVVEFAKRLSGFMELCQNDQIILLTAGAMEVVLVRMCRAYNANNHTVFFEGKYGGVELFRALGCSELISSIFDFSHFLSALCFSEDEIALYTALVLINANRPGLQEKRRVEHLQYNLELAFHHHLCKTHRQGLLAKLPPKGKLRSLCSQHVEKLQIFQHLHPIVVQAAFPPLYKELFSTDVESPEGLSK

[16] = Volume of distribution at steady state in cynomolgus monkey at 1 mg/kg, iv; assay type: ADME, organism-based, Macaca fascicularis; conditions: in vivo, read-out: Vdss; summary of the method: as §3
[17] = AUC (0 to 24 hrs) in cynomolgus monkey at 2 mg/kg, po; assay type: ADME, organism-based, Macaca fascicularis; design: time < 24 hr, route oral, dose 2 mg/kg; conditions: in vivo
[18] = Clearance in dog at 1 mg/kg, iv; assay type: ADME, organism-based, Canis lupus familiaris; conditions: in vivo; summary of the method: as §2
[19] = molecular target: T2, Oxysterols receptor LXR-beta (Homo sapiens, UniProt P55055); experiment: Inverse agonist activity at LXRbeta (unknown origin)
T2 sequence (P55055 whole entry): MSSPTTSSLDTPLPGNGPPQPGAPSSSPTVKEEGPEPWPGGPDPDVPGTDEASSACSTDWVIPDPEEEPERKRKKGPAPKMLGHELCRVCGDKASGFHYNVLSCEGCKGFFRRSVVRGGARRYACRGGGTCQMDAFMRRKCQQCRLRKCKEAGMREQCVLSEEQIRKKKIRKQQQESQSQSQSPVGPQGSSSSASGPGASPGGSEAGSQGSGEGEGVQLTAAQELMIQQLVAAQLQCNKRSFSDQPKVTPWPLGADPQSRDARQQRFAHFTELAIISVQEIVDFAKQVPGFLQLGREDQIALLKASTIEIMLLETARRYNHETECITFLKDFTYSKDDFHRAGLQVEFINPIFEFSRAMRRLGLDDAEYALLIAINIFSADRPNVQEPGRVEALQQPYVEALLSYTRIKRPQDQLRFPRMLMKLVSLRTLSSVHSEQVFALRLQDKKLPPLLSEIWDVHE

[20] = Metabolic stability in human liver microsomes assessed as parent compound remaining; assay type: ADME, Microsome
Summary of the method: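 Test compound at 0.5 μM initial concentration incubated with human, mouse or rat liver microsomes (protein 1 mg/mL). Metabolic stability reported as percent of parent compound remaining after incubation.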

Work on `CC(C)(O)C(=O)N[C@@H]1CC[C@@]2(S(=O)(=O)c3ccc(F)cc3)c3ccc(C(F)(C(F)(F)F)C(F)(F)F)cc3CC[C@@H]12` yielded an Activity (Mus musculus [1]) of 87.3%, an Activity (Mus musculus [2]) of 76.7% and an inhibition in vivo at 5 mg/kg (Mus musculus [3]) of 13.7%. The Activity (Mus musculus [4]) was 71.6%, the inhibition in vivo at 3 mg/kg (Mus musculus [5]) was 42.3% and the clearance [6] was 2.7 mL/min/kg. For the same compound, the inhibition in vivo at 20 mg/kg (Mus musculus [7]) was 57.7%, the half-life [8] was 2 h and the Vd [9] was 3.2 L/kg. For the same compound, the AUC(0-t) at 24 h [10] was 33.2 µM·h, the clearance [11] was 3.7 mL/min/kg and the Vd [12] was 2.9 L/kg. The Activity (Mus musculus [13]) was 79.6%, the fraction unbound [14] was 0.005 and the EC50 [15] was 2.7 nM. For the same compound, the Vd [16] was 2.7 L/kg, the AUC(0-t) at 24 h [17] was 18 µM·h and the clearance [18] was 0.8 mL/min/kg. The EC50 [19] was > 5000 nM and the Stabilty [20] was 100%.
